Reference: ChEMBL document CHEMBL5058577, “EUbOPEN Chemogenomics Library 2 (Multiplex)” (2022)

Test system: Fibroblast
Test: Multiplex assay against human fibroblast
Assay type: toxicity, cell-based
Outline: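 Live cells were stained at seeding with Hoechst33342, BioTracker Green Microtubule Cytoskeleton Dye, MitoTracker Red and Annexin V Alexa Fluor 680, then imaged on a CQ1 microscope at 37°C and 5% CO2 after compound addition. CellPathfinder machine-learning gating split cells into Hoechst high-intensity objects or normal cells. Normal cells were split into healthy, pyknosed or fragmented nuclei, and pyknosed cells into mitotic or apoptotic. Tubulin, mitochondrial-mass and membrane-permeability phenotypes are per cents of healthy-nucleus cells.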

[1] = 12 h, 1 µM, compound concentration 1 uM, replicate 1
[2] = 12 h, 1 µM, compound concentration 1 uM, replicate 2
[3] = 12 h, 10 µM, compound concentration 10 uM, replicate 1
[4] = 12 h, 10 µM, compound concentration 10 uM, replicate 2
[5] = 24 h, 1 µM, compound concentration 1 uM, replicate 1
[6] = 24 h, 1 µM, compound concentration 1 uM, replicate 2
[7] = 24 h, 10 µM, compound concentration 10 uM, replicate 1
[8] = 24 h, 10 µM, compound concentration 10 uM, replicate 2
[9] = 48 h, 1 µM, compound concentration 1 uM, replicate 1
[10] = 48 h, 1 µM, compound concentration 1 uM, replicate 2
[11] = 48 h, 10 µM, compound concentration 10 uM, replicate 1
[12] = 48 h, 10 µM, compound concentration 10 uM, replicate 2

Br.CS(=O)(=O)Nc1c(O)ccc2c1CCCC2C1=NCCN1 (configuration not stated)
Population Apoptotic (%) [1]: 17% | Population Fragmented Nuclei (%) [1]: 9% | Population Healthy Nuclei (%) [1]: 76% | Population Hoechst High Intensity Objects (%) [1]: 1% | Population Membrane Permeable-Phenotype (%) [1]: 0% | Population Mitochondria Different-Phenotype (%) [1]: 5% | Population Mitotic Cells (%) [1]: 82% | Population Normal (%) [1]: 98% | Population Pyknosed Nuclei (%) [1]: 14% | Population Tubulin-Different-Phenotype (%) [1]: 20% | Total Cell Count [1]: 167 | Population Apoptotic (%) [2]: 31% | Population Fragmented Nuclei (%) [2]: 32% | Population Healthy Nuclei (%) [2]: 47% | Population Hoechst High Intensity Objects (%) [2]: 8% | Population Membrane Permeable-Phenotype (%) [2]: 7% | Population Mitochondria Different-Phenotype (%) [2]: 8% | Population Mitotic Cells (%) [2]: 68% | Population Normal (%) [2]: 91% | Population Pyknosed Nuclei (%) [2]: 19% | Population Tubulin-Different-Phenotype (%) [2]: 38% | Total Cell Count [2]: 192 | Population Apoptotic (%) [3]: 38% | Population Fragmented Nuclei (%) [3]: 20% | Population Healthy Nuclei (%) [3]: 47% | Population Hoechst High Intensity Objects (%) [3]: 6% | Population Membrane Permeable-Phenotype (%) [3]: 1% | Population Mitochondria Different-Phenotype (%) [3]: 7% | Population Mitotic Cells (%) [3]: 61% | Population Normal (%) [3]: 93% | Population Pyknosed Nuclei (%) [3]: 31% | Population Tubulin-Different-Phenotype (%) [3]: 21% | Total Cell Count [3]: 148 | Population Apoptotic (%) [4]: 33% | Population Fragmented Nuclei (%) [4]: 38% | Population Healthy Nuclei (%) [4]: 45% | Population Hoechst High Intensity Objects (%) [4]: 0% | Population Membrane Permeable-Phenotype (%) [4]: 12% | Population Mitochondria Different-Phenotype (%) [4]: 5% | Population Mitotic Cells (%) [4]: 66% | Population Normal (%) [4]: 99% | Population Pyknosed Nuclei (%) [4]: 16% | Population Tubulin-Different-Phenotype (%) [4]: 43% | Total Cell Count [4]: 129 | Population Apoptotic (%) [5]: 56% | Population Fragmented Nuclei (%) [5]: 12% | Population Healthy Nuclei (%) [5]: 77% | Population Hoechst High Intensity Objects (%) [5]: 1% | Population Membrane Permeable-Phenotype (%) [5]: 0% | Population Mitochondria Different-Phenotype (%) [5]: 3% | Population Mitotic Cells (%) [5]: 43% | Population Normal (%) [5]: 98% | Population Pyknosed Nuclei (%) [5]: 10% | Population Tubulin-Different-Phenotype (%) [5]: 16% | Total Cell Count [5]: 159 | Population Apoptotic (%) [6]: 33% | Population Fragmented Nuclei (%) [6]: 25% | Population Healthy Nuclei (%) [6]: 60% | Population Hoechst High Intensity Objects (%) [6]: 7% | Population Membrane Permeable-Phenotype (%) [6]: 2% | Population Mitochondria Different-Phenotype (%) [6]: 7% | Population Mitotic Cells (%) [6]: 66% | Population Normal (%) [6]: 92% | Population Pyknosed Nuclei (%) [6]: 14% | Population Tubulin-Different-Phenotype (%) [6]: 41% | Total Cell Count [6]: 180 | Population Apoptotic (%) [7]: 48% | Population Fragmented Nuclei (%) [7]: 16% | Population Healthy Nuclei (%) [7]: 60% | Population Hoechst High Intensity Objects (%) [7]: 3% | Population Membrane Permeable-Phenotype (%) [7]: 0% | Population Mitochondria Different-Phenotype (%) [7]: 2% | Population Mitotic Cells (%) [7]: 51% | Population Normal (%) [7]: 96% | Population Pyknosed Nuclei (%) [7]: 23% | Population Tubulin-Different-Phenotype (%) [7]: 24% | Total Cell Count [7]: 148 | Population Apoptotic (%) [8]: 41% | Population Fragmented Nuclei (%) [8]: 41% | Population Healthy Nuclei (%) [8]: 44% | Population Hoechst High Intensity Objects (%) [8]: 0% | Population Membrane Permeable-Phenotype (%) [8]: 10% | Population Mitochondria Different-Phenotype (%) [8]: 10% | Population Mitotic Cells (%) [8]: 58% | Population Normal (%) [8]: 99% | Population Pyknosed Nuclei (%) [8]: 13% | Population Tubulin-Different-Phenotype (%) [8]: 41% | Total Cell Count [8]: 130 | Population Apoptotic (%) [9]: 57% | Population Fragmented Nuclei (%) [9]: 14% | Population Healthy Nuclei (%) [9]: 76% | Population Hoechst High Intensity Objects (%) [9]: 4% | Population Membrane Permeable-Phenotype (%) [9]: 4% | Population Mitochondria Different-Phenotype (%) [9]: 3% | Population Mitotic Cells (%) [9]: 42% | Population Normal (%) [9]: 95% | Population Pyknosed Nuclei (%) [9]: 8% | Population Tubulin-Different-Phenotype (%) [9]: 24% | Total Cell Count [9]: 167 | Population Apoptotic (%) [10]: 38% | Population Fragmented Nuclei (%) [10]: 26% | Population Healthy Nuclei (%) [10]: 61% | Population Hoechst High Intensity Objects (%) [10]: 5% | Population Membrane Permeable-Phenotype (%) [10]: 0% | Population Mitochondria Different-Phenotype (%) [10]: 9% | Population Mitotic Cells (%) [10]: 61% | Population Normal (%) [10]: 94% | Population Pyknosed Nuclei (%) [10]: 12% | Population Tubulin-Different-Phenotype (%) [10]: 41% | Total Cell Count [10]: 177 | Population Apoptotic (%) [11]: 61% | Population Fragmented Nuclei (%) [11]: 22% | Population Healthy Nuclei (%) [11]: 61% | Population Hoechst High Intensity Objects (%) [11]: 6% | Population Membrane Permeable-Phenotype (%) [11]: 1% | Population Mitochondria Different-Phenotype (%) [11]: 2% | Population Mitotic Cells (%) [11]: 38% | Population Normal (%) [11]: 93% | Population Pyknosed Nuclei (%) [11]: 15% | Population Tubulin-Different-Phenotype (%) [11]: 21% | Total Cell Count [11]: 145 | Population Apoptotic (%) [12]: 33% | Population Fragmented Nuclei (%) [12]: 48% | Population Healthy Nuclei (%) [12]: 44% | Population Hoechst High Intensity Objects (%) [12]: 1% | Population Membrane Permeable-Phenotype (%) [12]: 3% | Population Mitochondria Different-Phenotype (%) [12]: 9% | Population Mitotic Cells (%) [12]: 66% | Population Normal (%) [12]: 98% | Population Pyknosed Nuclei (%) [12]: 7% | Population Tubulin-Different-Phenotype (%) [12]: 45% | Total Cell Count [12]: 127
